{"data": "Results of several laboratories", "note": "Protocols differ between the studies behind these lines."}
{"Structure (SMILES)": "Nc1nc(N)c(CNCCc2cccc(Cl)c2)c(C2CC2)n1", "cell line": "Vero", "test": "cell growth or viability, SRB", "endpoint": "IC50", "value": "76 µM"}
{"Structure (SMILES)": "O=C(CC(=O)C(F)(F)F)C(F)(F)F", "cell line": "HL-60", "test": "cell growth or viability, resazurin", "setting": "72 h, dark", "endpoint": "IC50", "value": "> 100 µM"}
{"Structure (SMILES)": "COc1ccc(/C=C/C(=O)c2c(O)cc(OC)cc2OC)cc1", "cell line": "SPCA1", "test": "cell growth or viability, MTT", "endpoint": "IC50", "value": "19.1 µM"}
{"Structure (SMILES)": "C[S+]([O-])CCCCN=C=S (centres unmarked)", "cell line": "RAW264.7", "test": "NO release, inhibitor, Griess", "setting": "10 µM, LPS-stimulated", "endpoint": "inhibition", "value": "91.6%"}
{"Structure (SMILES)": "Cc1nc(Nc2ncc(C(=O)Nc3c(C)cccc3Cl)s2)cc(N2CCN(CCO)CC2)n1", "cell line": "SK-BR-3", "test": "cell growth or viability, WST-1", "setting": "72 h", "endpoint": "GI50", "value": "1.6 µM"}
{"Structure (SMILES)": "N.N.[Cl][Pt][Cl]", "cell line": "SMMC-7721", "test": "cell growth or viability, MTT", "setting": "20 µM", "endpoint": "inhibition", "value": "73.8%"}
{"Structure (SMILES)": "C[C@H]1CN(c2ccncc2NC(=O)c2ccc(F)c(-c3c(F)cccc3F)n2)C[C@@H](N)[C@@H]1O", "cell line": "U-266", "test": "cell growth or viability, thymidine uptake", "endpoint": "GI50", "value": "0.342 µM"}
{"Structure (SMILES)": "Nc1nc(N)c(CNCCc2ccccc2F)c(C2CC2)n1", "cell line": "Vero", "test": "cell growth or viability, SRB", "endpoint": "IC50", "value": "> 100 µM"}
{"Structure (SMILES)": "N.N.[Cl][Pt][Cl]", "cell line": "HL-60", "test": "cell growth or viability, MTT", "setting": "48 h", "endpoint": "IC50", "value": "1.17 µM"}
{"Structure (SMILES)": "COc1cccc2c1C(=O)c1c(O)c3c(c(O)c1C2=O)C[C@@](O)(C(=O)CO)C[C@@H]3O[C@H]1C[C@H](N)[C@H](O)[C@H](C)O1", "cell line": "SPCA1", "test": "cell growth or viability, MTT", "endpoint": "IC50", "value": "30 µM"}
{"Structure (SMILES)": "COc1cc([C@@H]2c3cc4c(cc3[C@H](O)[C@H]3COC(=O)[C@H]23)OCO4)cc(OC)c1OC", "cell line": "NCI-H1299", "test": "cell growth or viability, MTT", "setting": "72 h", "endpoint": "EC50", "value": "0.003 µM"}
{"Structure (SMILES)": "COc1c(O)cc2oc3cc(O)c(CC=C(C)C)c(O)c3c(=O)c2c1CC=C(C)C", "cell line": "22Rv1", "test": "cell growth or viability", "setting": "48 h", "endpoint": "IC50", "value": "19.5 µM"}
{"Structure (SMILES)": "Nc1nc(N)c(CNCCc2ccc(Cl)cc2)c(C2CC2)n1", "cell line": "Vero", "test": "cell growth or viability, SRB", "endpoint": "IC50", "value": "70 µM"}
{"Structure (SMILES)": "OC[C@H](Cc1cccc(O)c1)[C@H](CO)Cc1cccc(O)c1", "cell line": "SPCA1", "test": "cell growth or viability, MTT", "endpoint": "IC50", "value": "61.1 µM"}
